Results gathered from unrelated publications.
Each line is one published result; the experiments were not run side by side.
Organism: Clostridioides difficile
Observed: microbial growth

SMILES | assay | system | conditions | MIC
COCCNc1ccc(-c2nc(-c3ccc(Oc4ccccc4)cc3)no2)cc1 | broth dilution |  | 48 h | 8 µg/mL
Oc1cc(-c2nc(-c3ccc(Oc4ccc(C(F)(F)F)cc4)cc3)no2)cc(F)c1O | broth dilution | ATCC43255 | 48 h | 128 µg/mL
O=C(NCc1nc(-c2ccc(Br)cc2)c[nH]1)Nc1nc2ccc(OC(F)(F)F)cc2s1 | broth dilution | R20291 | 24 h | 12.5 to 25 µg/mL
Cc1ncc([N+](=O)[O-])n1CCO | broth dilution | 630 |  | > 0.5 µg/mL
Cl.NCCCc1ccc(Oc2ccc(-c3noc(-c4ccc(O)cc4)n3)cc2)cc1 | broth dilution |  | 48 h | 2 µg/mL
O=C(Nc1ncc([N+](=O)[O-])s1)C1CCCCC1 | agar dilution | VPI10463 | 18 h | 5.9 µM
N#Cc1ccc(Oc2ccc(-c3noc(-c4ccc(O)cc4)n3)cc2)cc1 | broth dilution | ATCC43255 | 48 h | 8 to 128 µg/mL
O=C(O)Cc1ccc(Oc2ccc(-c3noc(-c4ccc(O)cc4)n3)cc2)cc1 | broth dilution |  | 48 h | 50 µg/mL
O=C(NCc1nc(-c2ccc(Br)cc2)c[nH]1)[C@H]1CSC(c2ccccn2)=N1 | broth dilution | R20291 | 24 h | > 50 µg/mL
Oc1ccc(Oc2ccc(-c3noc(-c4ccc(O)cc4)n3)cc2)cc1 | broth dilution | ATCC43255 | 48 h | 8 to 128 µg/mL
